What all share (type): functional
Common to all, as to settings: for CC50: read-out: CD50 (the source's name)

Assay [1] has as its system OVCAR-3. Nature of the assay: Cytotoxicity against human OVCAR-3 cells by MTT assay. In a few lines:
(§1)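 MTT colorimetric read-out. The value is reported as CD50.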
Background: Tetrazolium assays rely on reduction of a dye to a coloured formazan, in cell work by metabolically active cells.

In assay [2] the test system is HeLa. Description: Cytotoxicity against human HeLa cells by MTT assay. In a few lines: as §1
In assay [3] the test system is HepG2. Nature of the assay: Cytotoxicity against human HepG2 cells by MTT assay. A digest of the protocol:
as §1

On to `Cc1nc2c3c(c4ccc5c(c4c2o1)CCCC5(C)C)OCC3C` (stereo unspecified), for which the results for the CC50 in assay [1], in assay [2] and in assay [3] were 126 µM, 108 µM and 121 µM, respectively.

Turning to `Cc1coc2c1C(=O)C(=O)c1c-2ccc2c1CCCC2(C)C` [TANSHINONE IIA], the CC50 in assay [1] is 9.52 µM; in assay [2], 8.5 µM; in assay [3], 26.5 µM.

Consider `C[C@H]1COC2=C1C(=O)C(=O)c1c2ccc2c1CCCC2(C)C` [CRYPTOTANSHINONE], for which the CC50 in assay [1] is 9.12 µM; in assay [2] it was 17.2 µM; in assay [3] it was 29.7 µM.

Take `Cc1nc2c(o1)c1c3c(ccc1c1occ(C)c21)C(C)(C)CCC3` [NEOSALVIANEN]: the results for the CC50 in assay [1], in assay [2] and in assay [3] were 74.6 µM, 63.9 µM and 59.2 µM, respectively.

For the compound `Cc1nc2c(o1)c1c(C)coc1c1ccc3c(c12)CCCC3(C)C` [SALVIANEN], the Activity entry in assay [1], in assay [2] and in assay [3] was “Dose-dependent effect” throughout. Further, the CC50 in assay [1] is 39.5 µM; in assay [2], 32.3 µM; in assay [3], 30.4 µM.

In the case of `CC(C)C1=Cc2ccc3c4c([nH]c(c24)C1=O)C(=O)CC3(C)C` [SALVIADIONE], the CC50 in assay [1] was 169 µM; in assay [2], 178 µM; in assay [3], 137 µM.

These data come from ChEMBL document CHEMBL1141749, “Nitrogen-containing compounds from Salvia miltiorrhiza” (2005).
